# Measurements taken from ChEMBL document CHEMBL1131191, “De novo design, synthesis, and biological activities of high-affinity and selective non-peptide agonists of the delta-opioid receptor” (J Med Chem, 1998).
# Assays:
# [1] = target: Delta-type opioid receptor (Rattus norvegicus, UniProt P33533); assay: Binding affinity was measured against Opioid receptor delta 1 using [3H]p-Cl-DPDPE as radioligand.
# Mu-type opioid receptor [2] = target: Mu-type opioid receptor (Rattus norvegicus, UniProt P33535); assay: Binding affinity was measured against Opioid receptor mu 1 using [3H]-DAMGO as radioligand.
# Mu-type opioid receptor (Rattus norvegicus, UniProt P33535), sequence (P33535 whole entry): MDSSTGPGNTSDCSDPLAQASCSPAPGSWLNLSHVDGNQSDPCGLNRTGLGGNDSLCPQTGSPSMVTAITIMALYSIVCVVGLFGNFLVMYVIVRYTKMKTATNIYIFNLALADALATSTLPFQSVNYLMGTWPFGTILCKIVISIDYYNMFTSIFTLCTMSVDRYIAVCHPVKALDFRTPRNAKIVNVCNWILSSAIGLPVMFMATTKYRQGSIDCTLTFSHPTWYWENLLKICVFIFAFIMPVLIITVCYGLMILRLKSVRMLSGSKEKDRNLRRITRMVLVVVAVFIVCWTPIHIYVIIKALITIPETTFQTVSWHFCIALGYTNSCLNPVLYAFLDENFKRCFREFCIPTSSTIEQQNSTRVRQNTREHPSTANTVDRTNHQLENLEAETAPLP
# [3] = target: Delta-type opioid receptor (Mus musculus, UniProt P32300); assay: Tested for electrically induced smooth muscle contractions from mouse vas deferens expressed in delta opioid receptors; type: functional
# Delta-type opioid receptor (Mus musculus, UniProt P32300), sequence (P32300 whole entry): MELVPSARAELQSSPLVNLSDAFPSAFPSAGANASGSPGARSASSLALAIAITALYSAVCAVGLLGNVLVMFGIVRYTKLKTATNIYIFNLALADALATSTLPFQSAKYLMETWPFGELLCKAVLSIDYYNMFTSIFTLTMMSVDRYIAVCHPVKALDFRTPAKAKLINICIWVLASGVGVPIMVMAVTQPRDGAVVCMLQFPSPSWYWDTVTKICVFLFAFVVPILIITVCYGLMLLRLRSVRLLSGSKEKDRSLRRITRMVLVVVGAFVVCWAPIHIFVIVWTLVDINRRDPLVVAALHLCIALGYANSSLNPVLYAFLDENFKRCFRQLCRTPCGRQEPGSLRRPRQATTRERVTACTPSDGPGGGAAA
# Outline: (§1)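 Electrically stimulated contractions of male Hartley guinea pig ileum longitudinal muscle–myenteric plexus (1 g tension, 0.4-ms pulses) or male ICR mouse vas deferens (0.5 g, 2.0-ms pulses, Mg-free Krebs). Baths at 37 °C, oxygenated Krebs, 0.1 Hz, supramaximal voltage. Agonist left 3 min. Percent inhibition of twitch height, IC50 from Hill fit, ≥4 tissues.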
# Mu-type opioid receptor [4] = target: Mu-type opioid receptor (Cavia porcellus, UniProt P97266); assay: Tested for electrically induced smooth muscle contractions from guinea pig ileum expressed in mu opioid receptors; type: functional, tissue-based; outline: as §1
# Mu-type opioid receptor (Cavia porcellus, UniProt P97266), sequence (P97266 whole entry): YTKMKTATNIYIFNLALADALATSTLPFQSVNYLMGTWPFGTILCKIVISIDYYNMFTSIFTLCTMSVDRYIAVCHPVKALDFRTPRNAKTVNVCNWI
# Cavia porcellus = species: Cavia porcellus; assay: mu-opioid receptor antagonistic activity was measured in guinea pig ileum.; type: functional
# [5] = target: Opioid receptors; mu & delta (Homo sapiens) (UniProt P41143+P35372); assay: It is the ratio of EC50(mu receptor) to that of EC50 for(delta receptor); type: functional
# Opioid receptors; mu & delta (Homo sapiens), sequence (P35372 whole entry, looked up): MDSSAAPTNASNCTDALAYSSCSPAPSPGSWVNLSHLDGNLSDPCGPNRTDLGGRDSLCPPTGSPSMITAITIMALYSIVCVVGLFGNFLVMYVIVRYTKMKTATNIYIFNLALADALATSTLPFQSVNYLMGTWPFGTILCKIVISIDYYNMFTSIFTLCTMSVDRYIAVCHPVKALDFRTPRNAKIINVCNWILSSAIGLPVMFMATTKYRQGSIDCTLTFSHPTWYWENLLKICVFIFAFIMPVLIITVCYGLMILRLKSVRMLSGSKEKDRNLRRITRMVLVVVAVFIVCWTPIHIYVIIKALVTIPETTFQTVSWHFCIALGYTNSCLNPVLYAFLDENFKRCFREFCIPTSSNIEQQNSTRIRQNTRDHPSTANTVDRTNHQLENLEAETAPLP
# Opioid receptors; mu & delta (Homo sapiens), sequence (P41143 whole entry, looked up): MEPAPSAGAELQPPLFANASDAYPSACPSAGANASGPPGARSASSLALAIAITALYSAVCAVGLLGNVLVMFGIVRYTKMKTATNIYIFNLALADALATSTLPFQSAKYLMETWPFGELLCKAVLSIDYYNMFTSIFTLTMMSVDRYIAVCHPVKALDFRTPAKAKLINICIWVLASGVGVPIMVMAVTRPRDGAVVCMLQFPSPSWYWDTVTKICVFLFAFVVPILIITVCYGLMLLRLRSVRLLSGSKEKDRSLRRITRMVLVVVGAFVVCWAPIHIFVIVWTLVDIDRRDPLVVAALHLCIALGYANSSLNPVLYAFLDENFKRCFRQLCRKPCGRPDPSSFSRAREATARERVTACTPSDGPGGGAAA
# [6] = target: Mu-type opioid receptor (Cavia porcellus) (UniProt P97266); assay: Tested for electrically induced smooth muscle contractions from guinea pig ileum expressed in mu opioid receptors at 60 uM; type: functional, tissue-based
# Mu-type opioid receptor (Cavia porcellus), sequence (P97266 whole entry): as the sequence (P97266 whole entry) above
# [7] = target: Delta-type opioid receptor (Homo sapiens, UniProt P41143); assay: Binding affinity was measured against cloned human Opioid receptor delta 1 (wild-type,Wt)
# Delta-type opioid receptor (Homo sapiens, UniProt P41143), sequence (P41143 whole entry): as the sequence (P41143 whole entry, looked up) above
# Delta-type opioid receptor (Rattus norvegicus, UniProt P33533), sequence (P33533 whole entry): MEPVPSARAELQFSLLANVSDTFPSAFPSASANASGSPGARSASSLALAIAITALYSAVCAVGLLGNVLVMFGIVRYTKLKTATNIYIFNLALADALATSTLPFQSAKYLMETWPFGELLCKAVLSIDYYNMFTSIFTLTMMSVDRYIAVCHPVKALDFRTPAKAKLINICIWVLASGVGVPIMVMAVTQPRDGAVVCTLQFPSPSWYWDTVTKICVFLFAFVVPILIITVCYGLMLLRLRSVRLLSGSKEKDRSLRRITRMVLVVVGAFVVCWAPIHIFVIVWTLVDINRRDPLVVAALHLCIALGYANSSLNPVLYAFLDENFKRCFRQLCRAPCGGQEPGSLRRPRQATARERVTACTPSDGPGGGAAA
SMILES,IC50 [1],IC50 (Mu-type opioid receptor [2]),EC50 [3],EC50 (Mu-type opioid receptor [4]),also measured
Oc1cccc(CN2CCN(Cc3ccccc3)CC2)c1,6400 nM,–,–,–,–
CC(C)CC(c1cccc(O)c1)N1CCN(Cc2ccccc2)CC1 (centres undefined),420 nM,2100 nM,–,–,–
"CC(C)(C)c1ccc(C(c2cccc(O)c2)N2CCN(Cc3ccccc3)CC2)cc1 (single isomer, unassigned; (+))",–,–,210 nM,3000 nM,–
C=CCN1C[C@H](C)N([C@H](c2ccc(C(=O)N(CC)CC)cc2)c2cccc(O)c2)C[C@H]1C,0.31 nM,–,–,–,–
COc1cccc(C(c2ccc(C(C)(C)C)cc2)N2CCN(Cc3ccccc3)CC2)c1 (centres undefined),1800 nM,> 8000 nM,–,–,–
"CC(C)(C)c1ccc(C(c2cccc(O)c2)N2CCN(Cc3ccccc3)CC2)cc1 (single isomer, unassigned; (-))",–,–,360 nM,7600 nM,–
Oc1cccc(C(c2ccc(-c3ccccc3)cc2)N2CCN(Cc3ccccc3)CC2)c1 (centres undefined),31 nM,27000 nM,–,–,–
CC(c1cccc(O)c1)N1CCN(Cc2ccccc2)CC1 (centres undefined),610 nM,780 nM,–,–,–
Cc1cc(O)cc(C)c1[C@@H](C)[C@H](N)C(=O)N[C@H]1C(=O)NCC(=O)N[C@@H](Cc2ccccc2)C(=O)N[C@@H](C(=O)O)C(C)(C)SSC1(C)C,5 nM,4300 nM,1.8 nM,–,IC50 (Cavia porcellus): 5000 nM; Selectivity [5]: > 33000; inhibition [6]: 0%
CC(C)(C)c1ccc(C(c2cccc(O)c2)N2CCN(Cc3ccccc3)CC2)cc1 (stereo in doubt),–,–,85 nM,39000 nM,IC50 [7]: 5.51 nM
Oc1cccc(C(c2ccccc2)N2CCN(Cc3ccccc3)CC2)c1 (centres undefined),34 nM,500 nM,174 nM,1250 nM,Selectivity [5]: 7.1
C=CCN1C[C@H](C)N([C@H](c2ccc(C(=O)N(CC)CC)cc2)c2cccc(OC)c2)C[C@H]1C [SNC-80],–,2500 nM,–,–,–
